The record followed here is ChEMBL document CHEMBL1157427, “In vitro and in vivo anti-tumoral activities of imidazo[1,2-a]quinoxaline, imidazo[1,5-a]quinoxaline, and pyrazolo[1,5-a]quinoxaline derivatives” (Bioorg Med Chem, 2008).

The source made the active and inactive calls. The rule behind the calls is not given here.

One data set has as its system Raji. Description: Cytotoxicity against human Raji cells after 96 hrs by MTT assay. Type of data set: functional, cell-based. A digest of the protocol: (§1)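 Cells were seeded at 5000/well in DMEM (M4Be) or RPMI-1640 (others) and attached overnight. They were then exposed for 96 h at 37 °C, 5% CO2 to 10^-4 to 10^-10 […] in 1% DMSO/medium. MTT was added for 4 h, formazan dissolved in isopropanol/1 M HCl, and OD read at 570 nm. Survival was taken as % of vehicle control and IC50 as 50% growth inhibition. ≥3 experiments in triplicate; mean ± SD.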
Background: Formazan colour is commonly taken as a measure of viable cells.

The subject of a further data set is A-375. Description: Cytotoxicity against human A375 cells after 96 hrs by MTT assay. As to conditions: A-375, 96 h. Type of data set: functional, cell-based. In short, it runs like this: as §1
In a further data set the test system is LS174T. Description: Cytotoxicity against human LS174T cells after 96 hrs by MTT assay. Type of data set: functional, cell-based. A digest of the protocol:
as §1

The nature of data set [1]: Toxicity in ip dosed Swiss mouse. As to conditions: in vivo. Type of data set: organism-based. A digest of the protocol: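 Single intraperitoneal doses of 30 to 300 mg/kg given to healthy Swiss mice. Compound dissolved in intralipid/DMSO (50:50, v/v) because of poor water solubility. Read-out is the 50% lethal dose (LD50).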
Data set [2] is described as follows: Cytotoxicity against human RPMI7591 cells after 96 hrs by MTT assay. Type of data set: functional, cell-based.
For a further data set, the system named is MCF7. Description: Cytotoxicity against human MCF7 cells after 96 hrs by MTT assay. Type of data set: functional, cell-based. The following applies: MCF7, 96 h. A digest of the protocol: as §1
Another data set relates to M4Be. Description: Antitumor activity against human M4Be cells xenografted Swiss nude mouse assessed as reduction in tumor volume at 20 mg/kg, ip administered twice a week for 3 weeks measured from day 18 to day 55. Type of data set: functional, organism-based. The arrangement: dose 20 mg/kg. In short, it runs like this: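 Female Swiss nude mice (7 weeks old) were given 3×10^6 M4Be cells s.c. in the flank. At ~0.7 cm3 they were randomized, 6 per group, and received 20 mg/kg twice weekly (Mon/Thu) for 3 weeks in intralipid/DMSO (50:50), with the cycle repeated after 15 days. Controls received vehicle. Calipers twice weekly, V = 0.5ab². Repeated-measures ANOVA with contrast test, significance 0.02. Mean ± SEM.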
In general terms: A xenograft is tissue or cells of one species grown in another, often human tumour cells in immunodeficient mice.

A short description of data set [3]: Cytotoxicity against human M4Be cells after 96 hrs by MTT assay. Type of data set: functional, cell-based. In short, it runs like this:
as §1

A word on the IC50: it is the concentration that inhibits the measured activity by half. Lower therefore signals inhibition by little substance. The compound `CN(Cc1cnc2nc(N)nc(N)c2n1)c1ccc(C(=O)N[C@@H](CCC(=O)O)C(=O)O)cc1` [METHOTREXATE] displayed an IC50 in the data set with Raji of 0.04 µM. This counts as double-digit nanomolar.

For `CNc1nc2ccccc2n2c(CC(C)C)cnc12`, in the data set with A-375, half-maximal inhibition (IC50) required 31.6 µM.

In the case of `CNc1nc2ccccc2n2c(C)ncc12`, the IC50 in the data set with A-375 was determined as 100 µM.

`CC(C)Cc1cnc2c(N(C)C)nc3ccccc3n12`: in the data set with A-375, inhibition was half-maximal at 66.3 µM (IC50).

Consider `CN(C)c1nc2ccccc2n2c(CCc3ccccc3)cnc12`, for which 80.1 µM corresponded to half-maximal inhibition in the data set with A-375 (IC50).

Broadly, the LD50 is the dose at which mortality reaches 50%. A lower LD50 goes with a more toxic substance. Take `CNc1nc2ccccc2n2c(CCc3ccccc3)cnc12`: the IC50 in the data set with LS174T was 4.12 µM; in data set [2], 4.23 µM; in the data set with MCF7 it was 1.08 µM; with Raji it was 6.23 µM; in data set [3] it was 2.58 µM. The LD50 in data set [1] is > 300 mg/kg. Moreover, the result in the data set with M4Be was Active.

`Cc1cccc(Cl)c1Nc1nc2ccccc2n2c(CC(C)C)cnc12`: the half-maximal inhibitory concentration (IC50) in the data set on A-375 is > 400 µM.

As to `Cc1cccc(Cl)c1Nc1nc2ccccc2n2c(CCc3ccccc3)cnc12`, the IC50 in the data set with A-375 stood at 329 µM.

Turning to `CNc1nc2ccccc2n2cncc12`, the IC50 in the data set on A-375 is 85.3 µM.

Take `CN(C)c1nc2ccccc2n2cncc12`: the IC50 in the data set with A-375 came to 121 µM.

In turn, `CC(C)Cc1cc2c(N(C)C)nc3ccccc3n2n1` yielded an IC50 in the data set on A-375 of 101 µM.

Take `CNc1nc2ccccc2n2nc(CC(C)C)cc12`: the IC50 in the data set on A-375 worked out at 78.6 µM. The IC50 values of the last two compounds are within 1.5-fold of each other.

`Nc1nc2ccccc2n2c(CCc3ccccc3)cnc12` yielded an IC50 in the data set with A-375 of 2.35 µM.

On to `CCc1c2c(nc3ccc(OC(=O)N4CCC(N5CCCCC5)CC4)cc13)-c1cc3c(c(=O)n1C2)COC(=O)[C@]3(O)CC` [IRINOTECAN], for which the IC50 with LS174T worked out at 1.16 µM.

In the case of `CNc1nc2ccccc2n2c(-c3ccccc3)ncc12`, in the data set on A-375, the IC50 was > 400 µM.

`Clc1nc2ccccc2n2c(CCc3ccccc3)cnc12` registered an IC50 in the data set with A-375 of 24 µM.

`COc1nc2ccccc2n2c(CCc3ccccc3)cnc12` came in with an IC50 in the data set on A-375 of 47.8 µM.

Consider `CC(C)Cn1cnc2c(N)nc3ccccc3c21` [IMIQUIMOD], for which the IC50 with LS174T stood at 34.4 µM; in data set [2] it was 53.7 µM; in data set [3] it was 33.5 µM.
